Test results: PMC4266334 (Journal of Medicinal Chemistry, 2014)

Experiments:
leukemia Jurkat-T = test: MTT toxicity assay, Jurkat; assay type: cell-based, human; details: read-out: IC50 Jurkat, 24 h incubation, mean ± SD (n = 4)
Method in brief: (§1)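 Cells were seeded at 5 × 10^4/well for Jurkat or 10^4/well for adherent lines, which attached 24 h. Test compound was added at several concentrations in triplicate for 24 h at 37 °C, 5% CO2, and read by modified MTT reduction.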

[1] = test system: nontumorigenic human embryonic kidney cells HEK293T; test: MTT toxicity assay, HEK-293T; assay type: cell-based; details: read-out: IC50 HEK-293T, 24 h incubation, mean ± SD (n = 4)
Method in brief: (§2)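 Adherent cells (10^4/well) attached for 24 h, then test compound was added at several concentrations in triplicate for 24 h at 37 °C, 5% CO2. Proliferation was read by a modified MTT-reduction method.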

lung A549 = test: MTT toxicity assay, A549; assay type: cell-based, human; details: read-out: IC50 A549, 24 h incubation, mean ± SD (n = 4)
Method in brief: as §2

plasmid (pBR322) DNA = test: Electrophoresis mobility shift assay; assay type: binding; details: 37 °C, 20 h, Tris/HCl buffer, up to drug/DNA ratio 2.0
Method in brief: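 pBR322 DNA (20 μg/mL) in 5 mM Tris/HCl, 50 mM NaClO4, pH 7.39 was incubated with test compound at 0.25–2.0 metal complex:DNA bp. Incubation was 37 °C, 20 h, in the dark, with free DNA and cisplatin-DNA controls. Samples ran on 1% agarose in TAE for 1.5 h at 80 V and were stained 30 min with GelRed.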

prostate DU-145 = test: MTT toxicity assay, DU-145; assay type: cell-based, human; details: read-out: IC50 DU-145, 24 h incubation, mean ± SD (n = 4)
Method in brief: as §1

[2] = test system: human renal proximal tubular cells (RPTC); test: XTT assay for RPTC cells; assay type: cell-based; details: read-out: IC50 RPTC; XTT assay 24 h
Method in brief: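 Primary human renal proximal tubular cells were grown in RenaLife medium (0.5% FBS, growth factors) at 37 °C, 5% CO2. They were seeded at 5 × 10^3/well and grown 24 h. Test compound from fresh aqueous stock was given at 0.1–200 μM final for 24 h. XTT absorbance was read at 450 nm and survival calculated against untreated cells. IC50 is mean ± SE of at least two experiments in triplicate.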

[3] = test system: triple negative breast MDA-MB-231; test: MTT toxicity assay, MDA-MB-231; assay type: cell-based, human; details: read-out: IC50 MDA-MB-231, 24 h incubation, mean ± SD (n = 4)
pancreas MiaPaca2 = test: MTT toxicity assay, MiaPaca2; assay type: cell-based, human; details: read-out: IC50 MiaPaca2, 24 h incubation, mean ± SD (n = 4)
Method in brief: as §1

N.N.[Cl][Pt][Cl] [cisplatin]
IC50 (leukemia Jurkat-T): 10.8 ± 1.2 µM | IC50 [1]: 69 ± 6.7 µM | IC50 (lung A549): 114 ± 9.1 µM | effect on electrophoretic mobility of plasmid pBR322 (plasmid (pBR322) DNA): both increase and decrease the mobility of the OC and the CCC forms | IC50 (prostate DU-145): 112 ± 33 µM | IC50 [2]: 46.4 ± 2.46 µM | IC50 [3]: 131 ± 18 µM | IC50 (pancreas MiaPaca2): 76.5 ± 7.4 µM
